Assay results reported in ChEMBL document CHEMBL5724801, “EUbOPEN Chemogenomics Library - Multiplex” (2024).
“And” between values parts separate entries of the source, which are not always exact repeats. Equal values may be shown once.

System: U2OS
Assay: Multiplex assay against U2OS
Type: toxicity, cell-based
Settings: human, 12 h, 1 µM, compound concentration 1 uM
Procedure, shortened: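 Cells stained live at seeding with Hoechst33342, BioTracker Green Microtubule Cytoskeleton Dye, MitoTracker Red and Annexin V Alexa Fluor 680 were imaged on a CQ1 microscope at 37°C and 5% CO2 after compound addition. Their classification by CellPathfinder machine-learning gating ran from Hoechst high-intensity objects versus normal cells, to healthy, pyknosed or fragmented nuclei among normal cells, to mitotic or apoptotic among pyknosed cells. Tubulin, mitochondrial-mass and membrane-permeability phenotypes are per cents of healthy-nucleus cells.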

| Structure (SMILES) | Population Apoptotic (%) | Population Fragmented Nuclei (%) | Population Healthy Nuclei (%) | Population Hoechst High Intensity Objects (%) | Population Membrane Permeable-Phenotype (%) | Population Mitotic Cells (%) | Population Normal (%) | Population Pyknosed Nuclei (%) | Population Tubulin-Different-Phenotype (%) | Total Cell Count |
| --- | --- | --- | --- | --- | --- | --- | --- | --- | --- | --- |
| CCN1CCN(Cc2ccc(Nc3ncc(F)c(-c4cc(F)c5nc(C)n(C(C)C)c5c4)n3)nc2)CC1.CS(=O)(=O)O | 40% and 33.33% | 3.09% and 3.21% | 86.11% and 81.41% | 0% and 0.64% | 3.23% and 10.24% | 60% and 66.67% | 100% and 99.36% | 10.8% and 15.38% | 6.09% and 6.3% | 324 and 157 |
| CC(C)c1noc(N2CCC(COc3ccc(-c4ccc(S(C)(=O)=O)cc4)nc3)CC2)n1 [GSK-1292263] | 72% and 100% | 27% and 16% | 62% and 77% | 2% and 1% | 3% and 4% | – | 97% and 98% | 10% and 5% | 0% and 2% | 177 and 114 |

Same assay, conditions: human, 12 h, 1 µM, compound concentration 1 uM

| Structure (SMILES) | Population Mitochondria Different-Phenotype (%) |
| --- | --- |
| CC(C)c1noc(N2CCC(COc3ccc(-c4ccc(S(C)(=O)=O)cc4)nc3)CC2)n1 [GSK-1292263] | 2% and 0% |

Same assay, conditions: human, 12 h, 10 µM, compound concentration 10 uM

| Structure (SMILES) | Population Apoptotic (%) | Population Fragmented Nuclei (%) | Population Healthy Nuclei (%) | Population Hoechst High Intensity Objects (%) | Population Membrane Permeable-Phenotype (%) | Population Mitotic Cells (%) | Population Normal (%) | Population Pyknosed Nuclei (%) | Population Tubulin-Different-Phenotype (%) | Total Cell Count |
| --- | --- | --- | --- | --- | --- | --- | --- | --- | --- | --- |
| CCN1CCN(Cc2ccc(Nc3ncc(F)c(-c4cc(F)c5nc(C)n(C(C)C)c5c4)n3)nc2)CC1.CS(=O)(=O)O | 43.96% and 38.67% | 4.12% and 4.26% | 70.88% and 42.55% | 0% | 56.98% and 48.33% | 56.04% and 61.33% | 100% | 25% and 53.19% | 92.64% and 93.33% | 364 and 141 |
| CC(C)c1noc(N2CCC(COc3ccc(-c4ccc(S(C)(=O)=O)cc4)nc3)CC2)n1 [GSK-1292263] | 90% and 100% | 31% and 20% | 60% and 73% | 2% and 0% | 10% | 10% and 0% | 97% and 100% | 7% and 5% | 6% | 262 and 134 |

Same assay, conditions: human, 12 h, 10 µM, compound concentration 10 uM

| Structure (SMILES) | Population Mitochondria Different-Phenotype (%) |
| --- | --- |
| CC(C)c1noc(N2CCC(COc3ccc(-c4ccc(S(C)(=O)=O)cc4)nc3)CC2)n1 [GSK-1292263] | 6% and 8% |

Same assay, conditions: human, 24 h, 1 µM, compound concentration 1 uM

| Structure (SMILES) | Population Apoptotic (%) | Population Fragmented Nuclei (%) | Population Healthy Nuclei (%) | Population Hoechst High Intensity Objects (%) | Population Membrane Permeable-Phenotype (%) | Population Mitotic Cells (%) | Population Normal (%) | Population Pyknosed Nuclei (%) | Population Tubulin-Different-Phenotype (%) | Total Cell Count |
| --- | --- | --- | --- | --- | --- | --- | --- | --- | --- | --- |
| CCN1CCN(Cc2ccc(Nc3ncc(F)c(-c4cc(F)c5nc(C)n(C(C)C)c5c4)n3)nc2)CC1.CS(=O)(=O)O | 36.67% and 46.88% | 2.68% and 4.65% | 82.68% and 76.74% | 0% | 3.54% and 6.06% | 63.33% and 53.12% | 100% | 14.63% and 18.6% | 7.67% and 9.85% | 410 and 172 |
| CC(C)c1noc(N2CCC(COc3ccc(-c4ccc(S(C)(=O)=O)cc4)nc3)CC2)n1 [GSK-1292263] | 63% and 66% | 32% and 15% | 57% and 77% | 1% and 0% | 5% and 2% | 36% and 33% | 98% and 99% | 9% and 6% | 3% and 1% | 236 and 145 |

Same assay, conditions: human, 24 h, 1 µM, compound concentration 1 uM

| Structure (SMILES) | Population Mitochondria Different-Phenotype (%) |
| --- | --- |
| CC(C)c1noc(N2CCC(COc3ccc(-c4ccc(S(C)(=O)=O)cc4)nc3)CC2)n1 [GSK-1292263] | 2% |

Same assay, conditions: human, 24 h, 10 µM, compound concentration 10 uM

| Structure (SMILES) | Population Apoptotic (%) | Population Fragmented Nuclei (%) | Population Healthy Nuclei (%) | Population Hoechst High Intensity Objects (%) | Population Membrane Permeable-Phenotype (%) | Population Mitotic Cells (%) | Population Normal (%) | Population Pyknosed Nuclei (%) | Population Tubulin-Different-Phenotype (%) | Total Cell Count |
| --- | --- | --- | --- | --- | --- | --- | --- | --- | --- | --- |
| CCN1CCN(Cc2ccc(Nc3ncc(F)c(-c4cc(F)c5nc(C)n(C(C)C)c5c4)n3)nc2)CC1.CS(=O)(=O)O | 48.89% and 41.41% | 5.44% and 6.04% | 59.59% and 27.52% | 0% | 31.3% and 21.95% | 51.11% and 58.59% | 100% | 34.97% and 66.44% | 66.09% and 65.85% | 386 and 149 |
| CC(C)c1noc(N2CCC(COc3ccc(-c4ccc(S(C)(=O)=O)cc4)nc3)CC2)n1 [GSK-1292263] | 92% and 66% | 25% and 15% | 65% and 75% | 0% and 2% | 10% and 6% | – | 99% and 97% | 9% and 8% | 3% and 2% | 284 and 143 |

Same assay, conditions: human, 24 h, 10 µM, compound concentration 10 uM

| Structure (SMILES) | Population Mitochondria Different-Phenotype (%) |
| --- | --- |
| CC(C)c1noc(N2CCC(COc3ccc(-c4ccc(S(C)(=O)=O)cc4)nc3)CC2)n1 [GSK-1292263] | 3% and 5% |

Same assay, conditions: human, 48 h, 1 µM, compound concentration 1 uM

| Structure (SMILES) | Population Apoptotic (%) | Population Fragmented Nuclei (%) | Population Healthy Nuclei (%) | Population Hoechst High Intensity Objects (%) | Population Membrane Permeable-Phenotype (%) | Population Mitotic Cells (%) | Population Normal (%) | Population Pyknosed Nuclei (%) | Population Tubulin-Different-Phenotype (%) | Total Cell Count |
| --- | --- | --- | --- | --- | --- | --- | --- | --- | --- | --- |
| CCN1CCN(Cc2ccc(Nc3ncc(F)c(-c4cc(F)c5nc(C)n(C(C)C)c5c4)n3)nc2)CC1.CS(=O)(=O)O | 47.62% and 37.14% | 4.31% and 6.15% | 83.37% and 75.9% | 0% | 2.58% and 6.08% | 52.38% and 62.86% | 100% | 12.33% and 17.95% | 8.92% and 12.84% | 511 and 195 |
| CC(C)c1noc(N2CCC(COc3ccc(-c4ccc(S(C)(=O)=O)cc4)nc3)CC2)n1 [GSK-1292263] | 77% and 90% | 23% and 15% | 69% and 74% | 2% and 1% | 3% and 6% | 22% and 10% | 97% and 98% | 6% and 10% | 2% and 1% | 339 and 201 |

Same assay, conditions: human, 48 h, 1 µM, compound concentration 1 uM

| Structure (SMILES) | Population Mitochondria Different-Phenotype (%) |
| --- | --- |
| CC(C)c1noc(N2CCC(COc3ccc(-c4ccc(S(C)(=O)=O)cc4)nc3)CC2)n1 [GSK-1292263] | 3% and 2% |

Same assay, conditions: human, 48 h, 10 µM, compound concentration 10 uM

| Structure (SMILES) | Population Apoptotic (%) | Population Fragmented Nuclei (%) | Population Healthy Nuclei (%) | Population Hoechst High Intensity Objects (%) | Population Membrane Permeable-Phenotype (%) | Population Mitotic Cells (%) | Population Normal (%) | Population Pyknosed Nuclei (%) | Population Tubulin-Different-Phenotype (%) | Total Cell Count |
| --- | --- | --- | --- | --- | --- | --- | --- | --- | --- | --- |
| CCN1CCN(Cc2ccc(Nc3ncc(F)c(-c4cc(F)c5nc(C)n(C(C)C)c5c4)n3)nc2)CC1.CS(=O)(=O)O | 65% and 80.18% | 3.14% and 4.64% | 34% and 21.85% | 0% and 0.66% | 9.09% | 35% and 19.82% | 100% and 99.34% | 62.86% and 73.51% | 68.91% and 27.27% | 350 and 152 |
| CC(C)c1noc(N2CCC(COc3ccc(-c4ccc(S(C)(=O)=O)cc4)nc3)CC2)n1 [GSK-1292263] | 87% and 83% | 22% and 12% | 68% and 77% | 4% and 1% | 6% and 5% | 12% and 16% | 95% and 98% | 9% | 2% and 4% | 354 and 189 |

Same assay, conditions: human, 48 h, 10 µM, compound concentration 10 uM

| Structure (SMILES) | Population Mitochondria Different-Phenotype (%) |
| --- | --- |
| CC(C)c1noc(N2CCC(COc3ccc(-c4ccc(S(C)(=O)=O)cc4)nc3)CC2)n1 [GSK-1292263] | 2% and 4% |
